Source: PubChem (Broad Institute)
F508del corr = F508del CFTR correction, initial screen, CFBE line, single point; CFBE cells, YFP halide quenching; stimulated with forskolin plus potentiator P3; % fluorescence drop versus neutral controls; activity (quench increase), % at 7.58 µM; 350,000 tested, 0.36% active; AID 720511, 2013;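 active = mean added fluorescence quench of at least 8% versus neutral control, with both replicates also reaching 8%; inconclusive = only one of the mean or replicate conditions met; inactive = mean below 8% and not both replicates reaching 8%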;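 also: cells transiently co-express mutant CFTR-F508del with the halide-sensitive YFP; corrector assay measuring rescue of mutant channel to the surface after 24 h compound exposure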
Cneo AK release = Cryptococcus neoformans cell lysis inducers, primary screen, AK release luminescence, single concentration. lysis activity, % at 15 µM. C. neoformans lysis, adenylate kinase release luminescence, 4 h; normalised: neutral wells 0, clomiphene wells 100. 360,000 tested, 0.2% active;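 active = mean lysis activity across replicates of at least 80%, whatever share of replicates individually reach that level; inactive = mean lysis activity below 80%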
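Material: C. neoformans cells | Amount: Yeast cell density of 5 × 10^6 cells/mL | Medium: Fresh YPD growth medium | Dosing: Single dose | Times: Static 4 h at 37 °C with compound, 1 h detection | Detection: AK luminescence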
rRNA inh HTS = reduced GFP signal of wild-type E. coli, primary screen, bacterial rRNA inhibitor project, GFP/RFP fluorescence, OD600, single point; AID 720706, 2013; GFP signal change (wild-type ribosome), % (test concentration not listed); 350,000 tested, 1.6% active; E. coli WT GFP vs humanized-ribosome RFP mutants, 24 h; active compounds read low; DMSO median 0, no signal -100;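 active = significant combined selectivity score with lowered wild-type GFP, culture density cut under 30%, mutant RFP and density less affected; inactive = any of these conditions unmet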
CaV13 ICDI inh = Disruptors of the CACNA1D IQ motif to Ca2+-dependent inactivation inhibitor domain association, primary screening, Förster resonance energy transfer in intact living … | HEK cells, CFP/YFP FRET ICDI-IQ, plate reader, 10 min; percent FRET-ratio fall versus neutral wells | inhibition, % at 12.3 µM | 340,000 tested, 0.098% active | AID 743397;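 active = mean replicate inhibition of at least 30% and at least 1% of replicates passing that level; inconclusive = only one of the two criteria is met; inactive = neither criterion is met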;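 also: 0% = median of the neutral control wells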
AID977621 = growth inhibition of wild-type GFP E. coli, dose response, H69 mutant RFP, cherry-pick; shares compounds with rRNA inh HTS; activity change, negative = inhibition at 50 µM; 1,900 tested, under 10 active; E. coli wild-type GFP strain growth, fluorescence, 24 h;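 active = Wild-type ribosome reporter drop at least double the humanized mutant ribosome reporter drop, growth loss under a set limit; inconclusive = no clear call, values can overlap the other calls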;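 also: wild-type GFP and H69 mutant RFP strains grown together 50/50 in each well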
AID977628 = E. coli growth inhibition, wild-type GFP versus h24 humanized RFP strain, dose response, h24 mutant RFP vs wild-type GFP, cherry-pick | shares compounds with rRNA inh HTS | E. coli WT GFP strain growth, fluorescence, 24 h | activity change, negative = inhibition at 50 µM | 1,900 tested, under 10 active | AID 977628, 2014;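 active = compound lowering the normal-ribosome reporter at least twice as much as the humanized-ribosome reporter, growth loss under a set limit; inconclusive = no clear call, values can overlap the other calls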;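 also: wild-type GFP and h24 humanized RFP strains co-cultured 1 to 1 per well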
The depositor's hits bear a star; u = inconclusive; x = no result given; ! = not confirmed by another sample. Rows were chosen to be rich in hits. Some 1.7% of all compounds tested hit in one or more screens of this group.

SMILES	F508del corr	Cneo AK release	rRNA inh HTS	CaV13 ICDI inh	AID977621	AID977628
c1ccc2c(c1)CSc1ccccc1N2	-0.9	2.6	-23.8*	-4.4	6.07	-11.8
Cc1ccsc1C(=O)N1CCCC(C(=O)c2cc(F)ccc2F)C1 (stereo not drawn)	2.5	-0.6	-16.4*	-6.3	x	u
CO[C@@H]1CN(C)C(=O)c2cc(NC(=O)C3CCC3)ccc2OC[C@H](C)N(C(=O)CN(C)C)C[C@H]1C	-1.3	8.3	2.4	x	x	x
CCCC(O)C#Cc1cnc2c(c1)C(=O)N([C@H](C)CO)C[C@H](C)[C@H](CN(C)C(=O)NC1CCCCC1)O2 (stereo partly drawn)	-2.8	-0.5	-0.5	x	x	x
O=C1/C(=C\c2ccc(O)c(O)c2)SC(=S)N1Cc1ccccc1	1.9	-0.5	-19.8	-8.1	x	x
CC(=O)OC(COc1cccc(C)c1)Cn1cnc2ccccc21 (stereo not drawn)	2.3	x	-36.8*	2.1	-14.4	u
CCOCCCNC(=O)C(NC(=O)c1ccccc1O)c1ccc(C)cc1 (stereo not drawn)	-1.2	x	-19.1*	3.8	-6.28	-2.58
C[C@H]1CC=CC[C@@H](c2cccc(Cl)c2)NC(=O)[C@H](C)N(C)C(=O)c2ccccc2O1 (mixture of isomers)	x	x	-12.1	x	x	x
Cc1cc(C)n2nc(C(=O)Nc3cccc(S(=O)(=O)N(C)c4ccccc4)c3)nc2n1	-0.2	x	-26.0*	1.8	-15.3	x
Cn1cc(CN2CCCC(C(=O)Nc3cccc(-c4cc5ccccc5[nH]4)c3)C2)cn1 (stereo not drawn)	1.9	1.8	-32.6*	-2.4	1.39	-8.08
Cc1ccc(-n2nnnc2CNC(=O)c2ccc([N+](=O)[O-])o2)cc1C	-8.6	x	-19.6*	-2.8	u	0.065
CCOC(=O)C1(CCCc2ccccc2)CCN(C(=O)CCn2cncn2)CC1	-1.9	x	-20.1*	-1.8	-4.12	-10.9
O=C1c2cccc(OCC(=O)N3CCCc4ccccc43)c2CCN1Cc1cccnc1	5.6	x	-26.4*	-6.5	-12	x
CCCN(C)C[C@H]1OCCCC[C@@H](C)Oc2ccc(NC(=O)Nc3ccc(OC)cc3)cc2C(=O)N([C@@H](C)CO)C[C@H]1C	-0.1	0.1	2.7	x	x	x
CCCN(C)C[C@H]1OCCCC[C@@H](C)Oc2ccc(NC(=O)CCC(F)(F)F)cc2C(=O)N([C@H](C)CO)C[C@@H]1C	1.1	x	1.6	x	x	x
COc1ccc(O)c(CN2CCN(C/C=C/c3ccccc3)CC2)c1	x	-2.2	x	-8.6	x	x
CC=Cc1ccc2n(c1=O)C[C@@H]1[C@@H](CO)[C@H](C(=O)NCCN3CCCCC3)N(C(C)=O)[C@H]21 (mixture of isomers)	2.9	x	3.3	x	x	x
CCCc1nc2ccc(Br)cn2c1Cc1cccc(Cl)c1	0.6	10.4	-21.9*	-4.2	-3.25	-3.33
COc1ccc(C(=O)Nc2nc3ccc(OC)cc3s2)cc1	3.6	-1.8	-31.6*	-3.3	x	u
COC(=O)c1c(C)[nH]c(C(=O)C(C)OC(=O)C2CC(=O)N(CCc3ccccc3)C2)c1C (stereo not drawn)	-3.6	-0.1	x	-3.6	x	x
COCC(C)NC(=O)c1nn(Cc2ccccc2)c(=O)c2ccccc12 (stereo not drawn)	0.6	1.1	-13.0*	-1.4	-18.1	-2.35
COc1ccc(C)cc1NC(=O)C1CCN(S(C)(=O)=O)CC1	1.2	-1.1	8.0	-5.0	x	x
COCC(=O)Nc1ccc2c(c1)C(=O)N(C)C[C@@H](OC)[C@H](C)CN(C)[C@H](C)CO2	-0.6	2.4	2.1	x	x	x
O=C(Cc1csc(-c2ccccc2)n1)Nc1ccc(C(F)(F)F)cc1	x	1.3	x	-5.0	x	x
COc1ccc(CN(C)C[C@H]2Oc3ccc(NC(=O)NC4CCCCC4)cc3CC(=O)N([C@H](C)CO)C[C@@H]2C)cc1	x	x	1.1	x	x	x
SMILES	F508del corr	Cneo AK release	rRNA inh HTS	CaV13 ICDI inh	AID977621	AID977628
CS(=O)(=O)c1ccc(Cl)c(NC(=O)CSc2nncn2-c2ccccc2)c1	-0.8	0.9	-22.1*	-7.3	-11.7	-8.28
COc1ccc(N(CCC(=O)O)S(=O)(=O)c2ccc(C)cc2C)cc1	3.6	x	-17.1*	-2.4	3.83	-9.34
Cc1cc(-c2ccc(C)c(S(=O)(=O)NCC3CCN(Cc4ccccc4F)CC3)c2)on1	1.4	-1.2	-16.1*	-2.9	-9.02	-6.59
CCN(C(=O)COC(=O)CCc1ccccc1)c1ccccc1	-0.3	-0.5	-33.7*	-6.9	x	-7.65
CC(=O)Nc1nc(C)c(-c2csc(Nc3ccccn3)n2)s1	2.0	x	-20.4*!	-2.5	0.269	x
CCNC(=O)Nc1cc(OC)c(OC)cc1C(=O)O	0.6	0.1	11.7	-5.3	x	x
CC(C)COC(=O)N(C)C[C@H]1OCc2ccccc2-c2ccccc2C(=O)N([C@H](C)CO)C[C@@H]1C	x	x	-0.2	x	x	x
CC=Cc1ccc2n(c1=O)C[C@@H]1[C@@H](CO)[C@H](C(=O)NCC3CCCCC3)N(C(=O)CC)[C@H]21 (mixture of isomers)	-0.4	x	0.8	x	x	x
CCOC(=O)c1c(C)[nH]c(C(=O)N/N=C/c2cc([N+](=O)[O-])ccc2O)c1C	0.3	0.1	1.7	-2.4	x	x
CN1C(=O)c2cccc3c(S(=O)(=O)NCCc4ccccc4)ccc1c23	-2.6	-1.2	-23.2*	-11.7	u	x
Cc1cc(C)c(OCCN(C)Cc2ccccc2)c(Br)c1	-0.3	x	-23.1*	-6.5	4.1	-8.34
CC(=O)Nc1ccc(-c2ccnc3c2CC(C)(C(=O)Nc2ccc4c(c2)OCO4)O3)cc1 (stereo not drawn)	4.7	-0.8	-23.1*	-6.3	-12.4	x
Cc1[nH]c2c(C)cccc2c1CCNS(=O)(=O)c1cccc([N+](=O)[O-])c1	x	x	-18.2	-14.0	x	x
COc1ccc2c3c([nH]c2c1)[C@H](CO)N(C(=O)CN(C)C)CC31CCN(Cc2ccccc2)CC1	0.5	x	2.9	x	x	x
C[C@@H]1CN([C@@H](C)CO)C(=O)c2cc(-c3ccc(F)cc3)cnc2O[C@H]1CN(C)CC1CCCCC1	1.2	0.7	0.9	x	x	x
CCOC(=O)c1nc(S(C)(=O)=O)ncc1Cl	4.7	-3.2	-27.1*	-7.0	-2.99	u
c1ccc2c(c1)Nc1cc3ccccc3cc1S2	0.5	x	-21.0*	2.2	-5.29	-7.62
CC1Cc2cc(-c3csc(NC(=O)Cc4ccccc4)n3)ccc2N1S(C)(=O)=O (stereo not drawn)	-0.2	-0.4	-26.1*	-7.1	-4.25	-16.6
CN1CCc2c(sc(NC(=O)c3ccco3)c2C(N)=O)C1	2.1	-2.0	7.2	-5.2	x	x
O=C(CSc1nncn1-c1ccccc1)Nc1ccccc1	2.3	-0.4	6.1	-0.4	x	x
Cc1ccc2nc(CSc3nnc4ccccn34)cc(=O)n2c1	1.9	x	4.3	-2.7	x	x
